This is a sample that favours compounds with a hit; in the whole collection about 9.5% have one here.
HEK293 NFkB inh: lowers PMA/ionomycin-induced NF-kB signal in HEK293 cells. 0.21% of 62,000 active. AID 465. HEK-293 NF-kB luciferase reporter, luminescence. inhibition, % at 3 µM;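 active = inhibition above the mean of all tested compounds plus 3 SD, cut at about 40% in these data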;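 also: 0% = stimulated DMSO wells and 100% = 10 µM reference inhibitor 5653914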
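Material: HEK-293 cells with stable firefly luciferase reporter driven by four HIV NF-kB elements / Also added: PMA plus ionomycin mix as NF-kB-activating stimulus / Compound dosing: 3 µM once, 0.30% DMSO / Times: 1 h pretreatment, 16 h stimulation, 37 °C / Signal: luminescence / Evaluation: per-plate % inhibition versus controls / Benchmarks: DMSO and 10 µM reference inhibitor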
Htt clearance: mutant huntingtin protein clearance. HeLa Exon1htt(103Q)mCFP, aggregate imaging; zero = plate's median compound well. inhibition, % at 1.5 µM. 0.42% of 47,000 active;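 active = inhibition of aggregate fluorescence above about 70%, also judged a hit by eye on the cell image, limit read from the data, passing the limit was not always enough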;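 also: cells exposed to compound for three days before fixation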
M1 agonist: agonists of M1 muscarinic receptor; CHO-M1 cells, Fluo-4 calcium fluorescence, agonist mode; active compounds read high; B-score at 10 µM; 3% of 64,000 active;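 active = fluorescence rise, raw or as B-score row- and column-corrected plate score, outside the 99.7% band of its plate's samples, either direction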
Jurkat viability: cytotoxic compounds reducing Jurkat cell viability. Jurkat E6.1 viability, ATP luminescence, 48 h. inhibition, % at 4 µM. 1.2% of 56,000 active. AID 463;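 active = inhibition above the mean inhibition of all tested compounds plus 3 SD, cut at about 28% in these data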
M1 antag: M1 muscarinic receptor (rat) antagonism | P08482 | CHO-M1 cells, Fluo-4 calcium, ACh EC80 antagonist mode; active compounds read low | B-score at 10 µM | 3.4% of 64,000 active | AID 628;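 active = calcium fluorescence response, raw or row-and-column corrected B-score, differing from the plate sample mean either way at a set confidence level, mostly lower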
Target sequence (P08482 whole entry, looked up): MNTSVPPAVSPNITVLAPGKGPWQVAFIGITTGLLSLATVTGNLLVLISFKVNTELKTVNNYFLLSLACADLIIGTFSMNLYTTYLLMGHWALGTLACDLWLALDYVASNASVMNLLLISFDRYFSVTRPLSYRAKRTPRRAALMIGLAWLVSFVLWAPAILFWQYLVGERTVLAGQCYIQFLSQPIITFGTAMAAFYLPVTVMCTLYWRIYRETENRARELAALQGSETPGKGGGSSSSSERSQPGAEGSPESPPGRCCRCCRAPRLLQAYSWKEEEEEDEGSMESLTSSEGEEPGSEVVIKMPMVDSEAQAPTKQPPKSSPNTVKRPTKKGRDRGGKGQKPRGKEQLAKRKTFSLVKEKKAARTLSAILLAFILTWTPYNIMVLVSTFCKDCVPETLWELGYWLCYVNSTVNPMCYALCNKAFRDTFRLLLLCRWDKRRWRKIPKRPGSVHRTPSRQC
D1 mod: D1 dopamine receptor (human) allosteric modulation; P21728; HEK293 D1, CRE-luciferase, dopamine EC30 potentiation; actives deviate in either direction; B-score at 10 µM; 5.9% of 58,000 active; AID 641;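 active = luminescence count or its row- and column-corrected plate score outside the 99.7% band of the plate's sample wells, on either side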
An asterisk follows results filed as active; x = not tested or not shown.

SMILES | HEK293 NFkB inh | Htt clearance | M1 agonist | Jurkat viability | M1 antag | D1 mod
Oc1cccc2ccc(Nc3ccccn3)nc12 | 5.6 | x | 0.278 | 72.4* | -0.0459 | -4.06*
Cc1cc(NC(=O)CSc2nc(-c3cccs3)cc(C(F)(F)F)n2)no1 | 29.2 | x | 0.893 | 74.1* | -0.232 | 0.163
CCc1ccc2nc(NC(=O)c3cc(C)on3)sc2c1 | -4.4 | -3.2 | 0.052 | 82.3* | -0.387 | 0.49
Cc1ccc(C(C(=O)NCc2ccco2)N(CCc2ccccc2)C(=O)Cn2nnc3ccccc32)o1 (centres undefined) | -0.7 | x | 0.501 | -4.4 | 0.409 | -4.32*
CCOC(=O)c1nnn(-c2nonc2N)c1-c1ccccc1 | 21.1 | x | -0.355 | 1.2 | -0.24 | 8.97*
Cc1cc(C(=O)CSc2nnc(-c3cccc(F)c3)n2N)c(C)n1Cc1ccc2c(c1)OCO2 | 16.2 | x | 1.04 | 36.8* | -0.647 | -7.82*
COc1ccc(-c2cc(C(F)(F)F)nc(NC3CCCC3)n2)cc1OC | 21.6 | 13.1 | 0 | x | 0.0852 | x
CN(CC(=O)NC1CCCCCC1)S(=O)(=O)c1ccc2c(c1)n(C)c(=O)c(=O)n2C | x | 0.5 | x | x | x | x
CC(C)CCNC(=O)NC(=O)Cn1cc(C(F)(F)F)ccc1=O | x | 23.0 | x | x | x | x
COc1nc(C)nc2c1ccc1ccccc12 | x | -17.4 | x | x | x | x
CCOc1ccc(N(CC)S(=O)(=O)c2ccc3c(c2)oc(=O)n3C)cc1 | 15.4 | x | -0.031 | 66.3* | 0.0652 | 0.857
CC(=O)N(Cc1ccco1)C1(C(=O)NC2CCCCC2)CCCCC1 | 7.4 | -22.3 | 0 | x | 2.07* | -0.211
C=CCn1c(SCc2ccccc2C#N)nnc1-c1ccccc1O | -7.5 | 10.4 | -0.097 | -9.7 | -1.09 | -0.117
O=C(Nc1ccc(Cl)cn1)c1cccc(F)c1 | -1.8 | 17.3 | -0.0546 | 84.8* | 0.0463 | 0.0414
CC(C(=O)N1CCOCC1)(c1ccccc1)c1ccccc1 | 18.3 | -12.3 | 0.0263 | x | 0.469 | 0.0954
COc1nc(Nc2nc3ccccc3c(=O)[nH]2)nc2ccc(C)cc12 | 29.8 | x | 1.53 | -6.5 | -2.09* | -2.68*
O=C(CCNc1ccc(F)c(Cl)c1)c1ccco1 | 17.0 | -23.3 | 0.819 | 65.3* | -0.0202 | 0.225
Cc1ccc(SCc2[nH]nc3c2C2(CCSCC2)C(C#N)=C(N)O3)cc1 | -2.5 | 9.3 | -1.61 | 0.3 | 0.873 | x
COc1ccc(-c2cc(-c3ccccc3)nc(N3CCCC3)n2)cc1OC | 5.4 | x | 0.381 | -7.7 | 1.49 | -8.72*
COc1ccc(-c2cc(C(F)(F)F)nc(SCC(=O)Nc3cc(C)on3)n2)cc1OC | 5.9 | -27.6 | -1.75 | 0.0 | 1.39 | 24.4*
CCSc1nnc(NC(=O)NC(CC)(C(F)(F)F)C(F)(F)F)s1 | x | 13.4 | 5* | x | -1.39* | -0.259
COc1ccc(CCn2c(N)c(C#N)c3nc4ccccc4nc32)cc1OC | 9.4 | 19.5 | 0.904 | -1.8 | -1.45 | -0.658
Cc1ccc2nc3ccc(N4CCCCCCC4)nn3c(=O)c2c1 | x | 10.2 | x | x | x | x
CCN(CC)S(=O)(=O)c1cccc(-c2nnc(SCC(=O)c3cc(C)n(C4CC4)c3C)o2)c1 | 12.0 | x | 3.2* | 7.4 | -0.609 | 0.54
COCCCN1C(=O)c2[nH]nc(-c3ccccc3O)c2C1c1cccc(Cl)c1 (centres undefined) | 7.4 | 15.3 | 0.457 | 90.5* | 0.146 | 1.16
SMILES | HEK293 NFkB inh | Htt clearance | M1 agonist | Jurkat viability | M1 antag | D1 mod
COCCNC(=O)CSc1nc(-c2ccccc2)cs1 | x | -43.2 | x | x | x | x
CCOC(=O)c1ccccc1NC(=O)Cn1c(-c2nonc2N)nc2ccccc21 | 46.9* | x | 1.09 | 97.6* | 1.31 | x
COC(=O)C1=C(C)NC2=C(C(=O)CCC2)C1c1ccccn1 (centres undefined) | 6.7 | x | -0.202 | 1.5 | -0.501 | 0.328
COc1ccc(-c2cc(C(F)(F)F)nc(SCCC(=O)Nc3cc(C)on3)n2)cc1 | -0.2 | x | 1.74 | 3.8 | -0.404 | -0.797
Cc1nnc(C)c2c(C)n(-c3ccc(Br)cc3)c(C)c12 | 1.9 | x | 0.169 | 8.7 | 0.342 | -0.157
O=C(CCCCCC(=O)N(CCO)CCO)N(CCO)CCO | 20.9 | x | 0.511 | -6.4 | -0.0305 | -0.0632
CCOc1cccc(C2C(C(=O)c3ccc(C)o3)=C(O)C(=O)N2Cc2ccncc2)c1 (centres undefined) | 20.1 | -18.2 | 0.538 | -7.0 | 0.0471 | 0.0331
Cc1n[nH]c(C)c1N1C(=O)c2cccc3c(Br)ccc(c23)C1=O | x | -28.4 | x | x | x | x
Cc1ccc2cc(CN(Cc3ccco3)C(=O)c3cccs3)c(=O)[nH]c2c1 | 9.8 | -99.6 | -0.235 | 92.5* | -0.342 | 0.211
Cc1cc(N2CCN(c3ccccc3)CC2)nc(NCc2ccccc2)n1 | -7.7 | -2.7 | 0.429 | -0.6 | 0.116 | -3.54*
CCOC(=O)c1ccc2ncc(C(=O)OCC)c(NCCN(C)C)c2c1 | -1.7 | 22.1 | 0.0869 | 0.5 | -1 | 2.9*
CC(NS(=O)(=O)c1ccccc1)C(c1cccs1)N1CCN(C)CC1 (centres undefined) | 14.8 | x | -0.208 | x | -0.296 | -0.848
CCn1c(COc2cccc(OC)c2)nnc1SCC(=O)Nc1cc(OC)ccc1OC | 14.5 | x | -0.00517 | 3.1 | -0.0744 | 0.379
COC(=O)c1cc(C(=O)Nc2cc(C)ccn2)cc([N+](=O)[O-])c1 | x | -51.0 | x | x | x | x
O=c1oc(-c2ccco2)nc2sc3c(c12)CCCC3 | x | 27.8 | x | x | x | x
COc1ccccc1NC(=O)N(Cc1ccco1)Cc1cc2ccc(C)c(C)c2[nH]c1=O | 15.9 | -137.1 | 1 | 79.5* | -0.0456 | 1.01
O=C(CSc1nc(-c2ccncc2)nn1CC(=O)N1CCCCC1)NC1CCCC1 | -1.5 | 36.9 | -0.17 | x | 0.0214 | x
CC1CC(C)CN(c2ncnc3c2cnn3Cc2ccc(Cl)cc2)C1 (centres undefined) | 16.4 | 20.3 | -1.14 | 1.3 | 0.492 | 0.517
CC1=CC(C)(C)Nc2ccc(OC(=O)c3ccco3)cc21 | 45.1* | x | -0.00105 | 58.4* | -0.18 | -0.109
Cc1c(NC(=O)c2ccc(F)cc2)c(=O)n(-c2ccccc2)n1C | 2.0 | x | 1.43 | -0.1 | 0.45 | -0.509
O=C(Nc1ncc(Cc2ccccc2Cl)s1)C1CCCO1 (centres undefined) | x | -42.1 | x | x | x | x
Cc1cc(O)ccc1C1(c2ccc(O)cc2C)OC(=O)c2ccccc21 | x | 70.3* | x | x | x | x
O=c1c2ccccc2nc2n1C(CSCc1ccc(Cl)cc1Cl)CS2 (centres undefined) | x | -7.3 | x | x | x | x
Cc1cnc(C(=O)Nc2cccc3cccnc23)cn1 | 1.6 | x | -0.463 | 84.5* | 0.297 | 0.74
Cc1ccc(-c2nn(-c3ccccc3)cc2C(=O)N2CCOCC2)cc1 | 3.6 | x | x | 6.9 | x | -4.04*
Cc1cc(NC(=O)CCCS(=O)(=O)c2nc(-c3cccs3)cc(C(F)(F)F)n2)no1 | -2.4 | 41.8 | 0.905 | 100.1* | -0.0497 | 0.116
c1ccc(Cn2ncc3c(NCc4ccco4)ncnc32)cc1 | 11.7 | x | -1.05 | 3.7 | -0.735 | -0.139
Cc1cccc(C2(c3cccc(C)c3)OC(=O)c3ccccc32)c1 | x | 18.3 | x | x | x | x
CCOC(=O)N1CCN(Cc2nc3c(c(=O)n(C)c(=O)n3C)n2CCCc2ccccc2)CC1 | 5.3 | 10.0 | -0.768 | 9.1 | -0.518 | 1.56

Compound activity from PubChem BioAssay.
